Screening data deposited in PubChem BioAssay by NMMLSC.
MEP2-GFP yeast = modulators of TOR pathway MEP2-GFP in S. cerevisiae; S. cerevisiae MEP2-GFP strain, flow cytometry GFP, 3 h; 100% = DMSO control level; GFP response vs DMSO, % at 10 µM; 330,000 compounds, 0.51% hits;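 active means GFP response versus DMSO above a set limit, roughly screen mean plus 3 SD, cut at about 180% in these data; inconclusive means fewer than 70 cells counted for a yeast strain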;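 further: median GFP fluorescence of the barcode-gated MEP2-GFP cells per well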
LAP4 TOR yeast = alters LAP4-GFP fluorescence in TOR pathway yeast screen; 320,000 compounds, 0.34% hits; GFP response vs DMSO, % at 10 µM; AID 2023; S. cerevisiae LAP4-GFP multiplex, flow cytometry GFP, 3 h; median GFP as percent of DMSO wells;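 active means GFP response vs DMSO above a set limit, about the screen mean plus 3 SD, cut at about 150% in these data; inconclusive means under 70 cell events counted for the yeast strain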
AGP1 TOR yeast = alters AGP1-GFP fluorescence in TOR pathway yeast screen. S. cerevisiae AGP1-GFP multiplex flow cytometry, 3 h; GFP as percent of DMSO wells. GFP response vs DMSO, % at 10 µM. 320,000 compounds, 0.02% hits;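 active means GFP response relative to DMSO above a set limit, near screen average plus 3 SD, cut at about 150% in these data; inconclusive means fewer than 70 cells counted for the yeast strain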;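 further: median GFP channel fluorescence of the gated AGP1 strain per well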
CIT2-GFP yeast = modulators of TOR pathway CIT2-GFP in S. cerevisiae; 320,000 compounds, 0.065% hits; GFP response vs DMSO, % at 10 µM; AID 2029; S. cerevisiae CIT2-GFP strain, flow cytometry, 3 h; 100 means same as DMSO wells;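 active means GFP response relative to DMSO above a set limit, near the screen mean plus 3 SD, cut at about 150% in these data; inconclusive means Fewer than 70 cells measured for a yeast strain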;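 further: ratio of well median GFP fluorescence to mean of DMSO wells on the plate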
T cell HTS = T cell immune modulation candidate; 330,000 compounds, 0.068% hits; 2C CD8+ T cell-vesicle binding, flow cytometry; active compounds read low; response (vesicle binding), % at 7 µM;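 active means response, share of CD8 T cells binding vesicles, and their 90th percentile fluorescence all below set limits, cut at about 80% in these data, passing the limit was not always enough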;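 further: values below 100% mean blocked vesicle binding to the CD8+ T cells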
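Test system: purified 2C TCR transgenic mouse naive CD8+ T cells. Probe or stimulus: QL9-peptide-loaded Drosophila micro-vesicles bearing Ld, ICAM-1 and B7-1. Incubation: binding step 1.5 h, 37 °C, antibody labelling 20 min, ice. Measured by: flow cytometry of vesicle-bound cells.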
RPL19A TOR yeast = modulators of TOR pathway RPL19A-GFP in S. cerevisiae; S. cerevisiae RPL19A-GFP strain, flow cytometry, 3 h; active compounds read low; percent response vs DMSO, % at 10 µM; 330,000 compounds, 0.3% hits; AID 2025;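 active means percent response vs DMSO below 50%; inconclusive means fewer than 70 events counted for the yeast strain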;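 further: median channel GFP fluorescence of the barcoded RPL19A-GFP strain; lower means less RPL19A-GFP as with rapamycin TOR inhibition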
Of the large screens only hits and unclear results are named; the others gave an inactive call; [ ] = remark or other dose. An excerpt weighted towards active compounds, which were near 0.96% of everything screened.

Cc1c(CC(C)C)nc(N)c(C#N)c1-c1ccccc1	MEP2-GFP yeast 350
COc1ncnc2c1oc1nc(C)c3c(c12)CC(C)(C)OC3	none
CCOC(=O)C1(C)/C(=N/Nc2ccccc2Cl)C(=O)C(=O)N1c1ccccc1 (configuration not stated)	MEP2-GFP yeast 561[may fluoresce violet], CIT2-GFP yeast inconclusive, RPL19A TOR yeast 41[may fluoresce violet] (no result: AGP1 TOR yeast)
Cc1ccc(S(=O)(=O)NCCC(=O)Nc2ccc(S(=O)(=O)NC(C)C)cc2)cc1	none
CCCn1c(=O)c2ccccc2n2c(SCc3c(C(=O)OCC)oc4ccccc34)nnc12	none
COc1nc(Nc2ccc(C(C)C)cc2)nc(OC)n1	T cell HTS 0.0
Cc1cc(=O)oc2c3c(cc(OCC(=O)NCc4ccccc4)c12)OC(C)(C)CC3	none
Cc1ccc(S(=O)(=O)N(CC(=O)Nc2ccccc2C(=O)O)c2ccccc2C)cc1	none
Nc1ncnc2c1CCC2	MEP2-GFP yeast 213[may fluoresce violet], CIT2-GFP yeast inconclusive
Cc1cccc(Nc2ccc([N+](=O)[O-])cn2)c1	none
COc1ccc(NC(=O)CSc2nnc(Cc3ccccc3)c(=O)n2N)cc1OC	none
COc1ccc(N(CC(=O)NC2CC3CCC2C3)S(=O)(=O)c2ccccc2)cc1Cl (configuration not stated)	none
Cn1cc(C(=O)N2CCN(c3ccccn3)CC2)c(=O)c2cc(S(=O)(=O)N3CCOCC3)ccc21	none
CC(C)Oc1ccccc1C1Nc2ccccc2C(=O)N1c1ccc2c(c1)OCCO2 (configuration not stated)	MEP2-GFP yeast 210.1[may fluoresce violet], CIT2-GFP yeast inconclusive (no result: AGP1 TOR yeast)
CN1CCN(C(=O)/C(=C\c2cccs2)NC(=O)c2ccccc2)CC1	none
C=CCN1C(=O)C(Cc2ccc(F)cc2)S/C1=N/N=C/c1ccco1 (configuration not stated)	T cell HTS 0.0
Cc1cc(OCC(=O)N(Cc2ccco2)c2c(N)n(Cc3ccccc3)c(=O)[nH]c2=O)ccc1Cl	none
O=C(Nc1nc2c(s1)CN(Cc1ccccc1)CC2)c1cccc(S(=O)(=O)N2CCc3ccccc32)c1	MEP2-GFP yeast inconclusive, LAP4 TOR yeast inconclusive, AGP1 TOR yeast inconclusive, CIT2-GFP yeast inconclusive, RPL19A TOR yeast 19.6[may fluoresce violet]
O=C(NNC(=O)c1ccccc1F)c1ccc(Cl)c(S(=O)(=O)N2CCOCC2)c1	none
Nc1ccccc1C#Cc1ccc([N+](=O)[O-])cc1	none
COc1ccccc1OCCCCn1c(C(C)O)nc2ccccc21 (configuration not stated)	none
Nn1c(CSc2ccccn2)nc2ccccc2c1=O	MEP2-GFP yeast 261[may fluoresce violet], AGP1 TOR yeast inconclusive, CIT2-GFP yeast inconclusive
Cc1c(C(=O)N2CCN(C)CC2)oc2c1C(=O)CC(C)(C)C2	MEP2-GFP yeast 212[may fluoresce violet], CIT2-GFP yeast inconclusive
Cc1nc2ccc(Br)cc2c2c1CC(CO)O2 (configuration not stated)	none
CC(=O)N1CCC(=NNC(=O)c2cccs2)CC1	T cell HTS 0.0
COc1ccccc1CNC(=O)CS(=O)Cc1nc(-c2ccc(OC)c(OC)c2)oc1C (configuration not stated)	RPL19A TOR yeast 44.3
Cn1c(=O)c2c(ncn2CCOc2ccc(F)cc2)n(C)c1=O	MEP2-GFP yeast inconclusive, AGP1 TOR yeast inconclusive, CIT2-GFP yeast inconclusive, RPL19A TOR yeast 40.4[may fluoresce violet]
CC(CNC(=O)c1ccc(C#N)cc1)NC(=O)c1ccc(C#N)cc1 (configuration not stated)	none
O=C(Nc1nc(-c2ccccn2)cs1)c1ccc(-c2ccccc2F)o1	LAP4 TOR yeast 170[may fluoresce violet], CIT2-GFP yeast inconclusive
COc1cccc2cc(C(=O)N3CCCCCCC3)c(=O)oc12	none
ClCc1cc2ccccc2nc1Cl	none
CC(=O)c1ccc2c(c1)OCCOCCOCCO2	MEP2-GFP yeast 575[may fluoresce violet], AGP1 TOR yeast inconclusive, CIT2-GFP yeast inconclusive, RPL19A TOR yeast 47[may fluoresce violet]
O=C(N[C@H]1C/C=C\C[C@@H](CC(=O)N(CCO)Cc2ccccc2)C(=O)N2CCC[C@H]2COC1=O)OCC1c2ccccc2-c2ccccc21	none
CCc1nnc(NS(=O)(=O)c2ccc(N/C=C\C(=O)c3cccc(OC)c3)cc2)s1	MEP2-GFP yeast 269.7[may fluoresce violet], AGP1 TOR yeast inconclusive, CIT2-GFP yeast inconclusive
CCCOc1ccc(N2C(=O)CC(N(Cc3ccco3)C(=O)CC)C2=O)cc1 (configuration not stated)	none
CC(=O)Nc1ccc(C(=O)N/N=C/c2cc(Br)cc(Br)c2O)cc1	none
O=C(O)CCCCCNC(=O)C(=O)C1C(=O)Nc2ccccc21 (configuration not stated)	none
Cn1cnnc1SCc1ccc(C(=O)n2ncc(C#N)c2N)cc1	MEP2-GFP yeast 302.9[may fluoresce violet], AGP1 TOR yeast inconclusive, RPL19A TOR yeast 23.4[may fluoresce violet] (no result: CIT2-GFP yeast)
Cc1cccc(C)c1-n1cccc1/C=C1\SC(=S)N(c2cccc(C(=O)O)c2)C1=O	none
CC(=O)Nc1ccc(NC(=O)CSc2nnnn2-c2ccc(F)cc2)cc1	MEP2-GFP yeast 193.6[may fluoresce violet], CIT2-GFP yeast inconclusive
CC(C)Cn1c(=O)c(C(=O)NCc2ccc3c(c2)OCO3)c(O)c2ccccc21	MEP2-GFP yeast inconclusive, LAP4 TOR yeast inconclusive, AGP1 TOR yeast inconclusive, CIT2-GFP yeast inconclusive, RPL19A TOR yeast 29.1[may fluoresce violet]
C#CCOCCOCCOCCNc1nc(N2CCN(C(=O)CCCCCCCCCCNC(=O)[C@H](CCCCN)n3cc(C[C@@H](C)CC)nn3)CC2)nc(N2CCN(C(=O)CCCCCCCCCCNC(=O)[C@H](CCCN=C(N)N)n3cc(C[C@@H](C)CC)nn3)CC2)n1	LAP4 TOR yeast 198
CSc1ccc(NC(=O)N2CCC(C(=O)c3ccc(F)cc3)CC2)cc1	none
O=C(CSc1nc2ccccc2o1)Nc1nc2ccc(Br)cc2s1	MEP2-GFP yeast 214.3[may fluoresce violet], CIT2-GFP yeast inconclusive
CCOC(=O)N1CCc2c(sc(NC(C)=O)c2C(N)=O)C1	none
Cc1cc(C)c(C(=O)Cn2cnc3cc([N+](=O)[O-])ccc3c2=O)cc1C	MEP2-GFP yeast 196
COc1cccc(NC(=O)Cc2ccccc2)c1	none
COc1cccc(NC(=O)c2ccc3c(c2)CCCC3)c1	LAP4 TOR yeast 174
CCn1c(CCC(=O)Nc2nc3c(s2)CCCC3)nc2cc(S(=O)(=O)N(C)C)ccc21	MEP2-GFP yeast 250[may fluoresce violet], AGP1 TOR yeast inconclusive, CIT2-GFP yeast inconclusive, RPL19A TOR yeast 37[may fluoresce violet]
O=C(Nc1ccc(CN2CCOCC2)cc1)c1ccccc1F	CIT2-GFP yeast inconclusive, RPL19A TOR yeast 41[may fluoresce violet]
COc1ccc(CN(C(=O)c2snc(C(N)=O)c2N)C(C(=O)NC2CCCC2)c2cc(OC)ccc2OC)cc1 (configuration not stated)	MEP2-GFP yeast 302[may fluoresce violet], AGP1 TOR yeast inconclusive, CIT2-GFP yeast inconclusive, RPL19A TOR yeast 41[may fluoresce violet]
CN(C(=O)COC(=O)Cn1cnc2ccccc21)C1CCCCC1	none
Cc1c(C(=O)N2CCOCC2)oc2c1C(=O)CC(C)(C)C2	none
COc1ccc(S(=O)(=O)N2CCCCCC2)cc1NC(=O)CN(C)Cc1ccc2c(c1)OCO2	none
